We go through 33 compounds from PubChem BioAssay AID2626 (Vanderbilt High Throughput Screening Facility, 2010).

SMILES strings stand for the structures. Activity calls are given as the source filed them.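 Rule for the calls: active = response above about half the acetylcholine maximum when tested at 10 µM with a low acetylcholine dose; inactive = response below half the acetylcholine maximum.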

Sequence of Muscarinic acetylcholine receptor M1 (Rattus norvegicus) (P08482 whole entry, looked up): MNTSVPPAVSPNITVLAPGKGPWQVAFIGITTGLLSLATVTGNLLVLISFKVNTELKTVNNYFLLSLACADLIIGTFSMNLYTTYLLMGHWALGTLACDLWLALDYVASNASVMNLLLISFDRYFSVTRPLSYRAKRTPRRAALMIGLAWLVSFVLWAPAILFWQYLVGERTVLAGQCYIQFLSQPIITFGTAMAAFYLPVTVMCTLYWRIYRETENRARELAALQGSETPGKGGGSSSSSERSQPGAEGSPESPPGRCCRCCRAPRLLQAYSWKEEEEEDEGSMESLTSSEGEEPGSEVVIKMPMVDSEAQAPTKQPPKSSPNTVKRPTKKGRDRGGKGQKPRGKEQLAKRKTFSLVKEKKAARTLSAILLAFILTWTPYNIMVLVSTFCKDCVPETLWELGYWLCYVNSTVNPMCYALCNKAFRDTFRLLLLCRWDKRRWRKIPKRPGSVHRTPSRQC

The experiment deals with Muscarinic acetylcholine receptor M1 (Rattus norvegicus) (UniProt P08482). Description: enhancement of submaximal ACh response at M1 – ACh EC20, CHO cells (AID 2626). To be noted: CHO rM1 cells, calcium response with ACh EC20; at 10 µM; stronger effect = higher value. Put shortly:
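Material: CHO cells with rat M1 receptor; reagent: acetylcholine near EC20; compound: one dose, 10 µM; measure: enhancement of acetylcholine response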
Take `Cc1cc(NC(=O)CS(=O)(=O)c2cn(Cc3ccc(OC(F)(F)F)cc3)c3ccccc23)no1`: the % of ACh max response (PAM) is 28.7% (inactive).

On to `O=C(O)CS(=O)(=O)c1cn(Cc2cc(Br)ccc2F)c2ccccc12`, for which the % of ACh max response (PAM) was 18.1% (inactive).

As to `Cc1cc(NC(=O)C(Cc2ccc(F)cc2F)S(=O)(=O)c2cn(Cc3ccc(F)cc3F)c3ccccc23)no1` (stereo not drawn), the % of ACh max response (PAM) was 38.5% (inactive).

Regarding `Cc1cc(NC(=O)C(C)S(=O)(=O)c2cn(Cc3cc(Br)ccc3F)c3ccccc23)no1` (stereo not drawn), the % of ACh max response (PAM) is 19.7% (inactive).

As to `Cc1cc(NC(=O)CS(=O)(=O)c2cn(Cc3ccc(Cl)cc3)c3ccccc23)no1`, the % of ACh max response (PAM) is 30.8% (inactive).

On to `Cc1cc(NC(=O)CS(=O)(=O)c2c[nH]c3ccccc23)no1`, for which the % of ACh max response (PAM) is 29% (inactive).

Consider `Cc1cc(NC(=O)CS(=O)(=O)c2cn(Cc3ccc(F)c(Br)c3)c3ccccc23)no1`, for which the % of ACh max response (PAM) is 24% (inactive).

`COc1ccc(Cn2cc(S(=O)(=O)CC(=O)Nc3cc(C)on3)c3ccccc32)cc1`: the % of ACh max response (PAM) is 54.8%.

As for `Cc1cc(NC(=O)CS(=O)(=O)c2cn(Cc3cccc(-c4ccc(N5CCOCC5)nc4)c3)c3ccccc23)no1`, the % of ACh max response (PAM) is 18.5% (inactive).

For `Cc1cc(NC(=O)CS(=O)(=O)c2cn(Cc3cccc(-c4ccc(N5CCCC5)nc4)c3)c3ccccc23)no1`, the % of ACh max response (PAM) was 33.3% (inactive).

Turning to `Cc1cc(NC(=O)CS(=O)(=O)c2cn(Cc3cccc(-c4ccc(N5CCNCC5)nc4)c3)c3ccccc23)no1`, the % of ACh max response (PAM) is 43.6% (inactive).

For `Cc1cc(NC(=O)C(Cc2ccccc2F)S(=O)(=O)c2cn(Cc3ccccc3F)c3ccccc23)no1` (stereo not drawn), the % of ACh max response (PAM) is 44.5% (inactive).

As for `CS(=O)(=O)c1cn(Cc2ccccc2Cl)c2ccccc12`, the % of ACh max response (PAM) is 26.3% (inactive).

Regarding `Cc1cc(NC(=O)CS(=O)(=O)c2cn(Cc3ccccc3F)c3ccccc23)no1`, the % of ACh max response (PAM) was 52.9%.

Take `Cc1cc(NC(=O)CS(=O)(=O)c2cn(Cc3cccc(C#N)c3)c3ccccc23)no1`: the % of ACh max response (PAM) is 52.7%.

Take `Cc1cc(NC(=O)CS(=O)(=O)c2cn(Cc3ccc(C(F)(F)F)cc3)c3ccccc23)no1`: the % of ACh max response (PAM) was 30.4% (inactive).

`Cc1cc(NC(=O)CS(=O)(=O)c2cn(Cc3ccc(F)cc3F)c3ccccc23)no1`: the % of ACh max response (PAM) was 51.6%.

In the case of `Cc1cc(NC(=O)CSc2c[nH]c3ccccc23)no1`, the % of ACh max response (PAM) is 28.8% (inactive).

Turning to `COc1ccccc1Cn1cc(S(=O)(=O)CC(=O)Nc2cc(C)on2)c2ccccc21`, the % of ACh max response (PAM) is 30.6% (inactive).

For `Cc1cc(NC(=O)CS(=O)(=O)c2cn(Cc3cccc(-c4cnn(CC(C)C)c4)c3)c3ccccc23)no1`, the % of ACh max response (PAM) is 24.4% (inactive).

`COC(=O)CS(=O)(=O)c1cn(Cc2cc(Br)ccc2F)c2ccccc12`: the % of ACh max response (PAM) is 7.5% (inactive).

For the compound `Cc1cc(NC(=O)CS(=O)(=O)c2cn(Cc3ccc4c(c3)OCO4)c3ccccc23)no1`, the % of ACh max response (PAM) was 35.8% (inactive).

Take `O=C(CS(=O)(=O)c1cn(Cc2cc(Br)ccc2F)c2ccccc12)Nc1ccccc1`: the % of ACh max response (PAM) is 13.9% (inactive).

`Cc1cc(NC(=O)C(Cc2ccc(OC(F)(F)F)cc2)S(=O)(=O)c2cn(Cc3ccc(OC(F)(F)F)cc3)c3ccccc23)no1` (stereo not drawn): the % of ACh max response (PAM) was 28.7% (inactive).

With `Cc1cc(NC(=O)C(Cc2cccc(Cl)c2)S(=O)(=O)c2cn(Cc3cccc(Cl)c3)c3ccccc23)no1` (stereo not drawn), the % of ACh max response (PAM) was 42.1% (inactive).

`Cc1cc(NC(=O)CSc2cn(Cc3cccc(Br)c3)c3ccccc23)no1`: the % of ACh max response (PAM) is 26.9% (inactive).

Consider `Cc1cc(NC(=O)CS(=O)(=O)c2cn(Cc3cc(Br)cc(Br)c3)c3ccccc23)no1`, for which the % of ACh max response (PAM) was 12.7% (inactive).

On to `Cc1cc(NC(=O)CS(=O)c2cn(Cc3cccc(Cl)c3)c3ccccc23)no1` (stereo not drawn), for which the % of ACh max response (PAM) was 72.4%.

For the compound `Cc1cc(NC(=O)CS(=O)(=O)c2cn(Cc3ccc(F)nc3)c3ccccc23)no1`, the % of ACh max response (PAM) was 41.2% (inactive).

Regarding `Cc1cc(NC(=O)CS(=O)(=O)c2cn(Cc3cccc(-c4ccc(Cl)nc4)c3)c3ccccc23)no1`, the % of ACh max response (PAM) was 26.4% (inactive).

Consider `Cc1cc(NC(=O)CS(=O)(=O)c2cn(Cc3ccc(Br)cc3F)c3ccccc23)no1`, for which the % of ACh max response (PAM) is 27.7% (inactive).

Consider `Cc1cc(NC(=O)CSc2cn(Cc3ccccc3Cl)c3ccccc23)no1`, for which the % of ACh max response (PAM) was 26.7% (inactive).

For the compound `Cc1cc(NC(=O)C(C)S(=O)(=O)c2cn(Cc3cc(Br)cc(Br)c3)c3ccccc23)no1` (stereo not drawn), the % of ACh max response (PAM) was 17.7% (inactive).
